Reference: ChEMBL document CHEMBL2311421, “Synthesis, crystal structure and antidiabetic activity of substituted (E)-3-(Benzo [d]thiazol-2-ylamino) phenylprop-2-en-1-one” (Eur J Med Chem, 2013)

Key:
[1] = Inhibition of Swiss mouse intestinal glucosidase
How it was run: (§1)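 Enzyme source: tissue homogenates of pancreas, liver or small intestine from 12 h-starved 10-week-old male Swiss mice (20 g), made 1:10 w/v in ice-cold 10 mM phosphate buffer with 6 mM NaCl plus protease inhibitors. Spun at 10,000 rpm for 10 min; supernatant diluted to A280 0.4. Assayed as for amylase. IC50 from mean of n = 3.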

[2] = Inhibition of Swiss mouse liver glucosidase; how it was run: as §1
Pancreatic alpha-amylase = target: T1, Pancreatic alpha-amylase (Sus scrofa, UniProt P00690); assay: Inhibition of pig pancreatic alpha-amylase by Bernfeld method
T1 sequence (P00690 whole entry): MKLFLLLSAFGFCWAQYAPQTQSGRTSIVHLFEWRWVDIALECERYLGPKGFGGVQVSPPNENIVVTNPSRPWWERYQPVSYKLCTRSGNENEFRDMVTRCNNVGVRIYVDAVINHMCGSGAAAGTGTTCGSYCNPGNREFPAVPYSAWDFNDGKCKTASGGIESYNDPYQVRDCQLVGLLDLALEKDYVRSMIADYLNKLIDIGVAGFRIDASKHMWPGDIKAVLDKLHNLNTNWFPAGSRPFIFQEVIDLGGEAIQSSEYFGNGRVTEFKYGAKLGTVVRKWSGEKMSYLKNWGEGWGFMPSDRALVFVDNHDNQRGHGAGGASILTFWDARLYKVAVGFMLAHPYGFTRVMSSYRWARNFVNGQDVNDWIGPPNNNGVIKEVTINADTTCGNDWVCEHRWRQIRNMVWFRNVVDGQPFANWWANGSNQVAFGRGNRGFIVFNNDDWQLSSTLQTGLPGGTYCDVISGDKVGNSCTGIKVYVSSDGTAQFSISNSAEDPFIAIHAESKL

[3] = Inhibition of Swiss mouse pancreatic glucosidase; how it was run: as §1

IC50 ([1]; read-out: IC50) [µM] | IC50 ([2]; read-out: IC50) [µM] | IC50 (Pancreatic alpha-amylase) [µM] | IC50 [3] [µM] | IC50 [1] | IC50 [2] | SMILES
14.7 | 17.4 | 17.9 | 26.5 | – | – | CCOc1ccc2nc(N/C(=C\C(=O)c3ccc(Cl)cc3)SC)sc2c1
23.5 | 24.2 | 18.9 | 19.9 | – | – | CCOc1ccc2nc(N/C(=C\C(=O)c3ccc(C)cc3)SC)sc2c1
31.9 | 15.7 | 15.9 | 20.9 | – | – | CCOc1ccc2nc(N/C(=C\C(=O)c3ccc(Br)cc3)SC)sc2c1
29.3 | 21.4 | 18.6 | 23.2 | – | – | CCOc1ccc2nc(N/C(=C\C(=O)c3ccc(OC)cc3)SC)sc2c1
49.4 | 24.2 | 18.4 | 23.5 | – | – | CCOc1ccc2nc(N/C(=C\C(=O)c3ccc(F)cc3)SC)sc2c1

Further lines, the compound ahead of its results:

SMILES | IC50 ([1]; read-out: IC50) [µM] | IC50 ([2]; read-out: IC50) [µM] | IC50 (Pancreatic alpha-amylase) [µM] | IC50 [3] [µM] | IC50 [1] | IC50 [2]
CS/C(=C/C(=O)c1ccc(Br)cc1)Nc1nc2cc(C)c(C)cc2s1 | 25.9 | 16.7 | 16.9 | 24.7 | – | –
CS/C(=C/C(=O)c1ccc(F)cc1)Nc1nc2ccccc2s1 | 32.1 | 21.7 | 19.9 | 33.6 | – | –
CS/C(=C/C(=O)c1ccc(Cl)cc1)Nc1nc2ccccc2s1 | 44.5 | 15 | 20.3 | 32.4 | – | –
CS/C(=C/C(=O)c1ccc(C)cc1)Nc1nc2ccccc2s1 | 30 | 22.5 | 20.6 | 26.9 | – | –
CCOc1ccc2nc(N/C(=C\C(=O)c3ccccc3)SC)sc2c1 | – | – | 16.3 | 18 | Not Active | Not Active
C[C@H]1O[C@H](O[C@H]2[C@H](O)[C@@H](O)[C@@H](O[C@H]3[C@H](O)[C@@H](O)C(O)O[C@@H]3CO)O[C@@H]2CO)[C@H](O)[C@@H](O)[C@@H]1N[C@H]1C=C(CO)[C@@H](O)[C@H](O)[C@H]1O (some centres not stated) [ACARBOSE] | – | > 100 | – | > 100 | Not Active | –
CS/C(=C/C(=O)c1ccc(Br)cc1)Nc1nc2ccccc2s1 | 45.3 | 15.4 | 17.8 | 21.7 | – | –
